Series [1] in a line: Therapeutic index ([…]) was evaluated. The conditions noted are these: read-out: TI50.
Series [2] relates to Human immunodeficiency virus 1. The series can be described thus: (§1) Compound concentration that provides 50% cytoprotection on CEM-SS cells and HIV-1RF was measured using XTT assay. The series is classed as functional, organism-based. The note with it: Human immunodeficiency virus 1, CEM-SS. A digest of the protocol: (§2)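 CEM-SS cells infected with HIV-1RF. EC50 is the concentration giving 50% cytoprotection. CC50 is the concentration eliciting 50% cell death.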
(Formazan colour is commonly taken as a measure of viable cells.)

Series [3] has as its system Human immunodeficiency virus 1. Briefly: (§3) CC50 reflects the drug concentration that elicits 50% cell death of CEM-SS cells and HIV-1RF was measured using XTT assay. The series is classed as functional. The conditions noted are these: Human immunodeficiency virus 1, CEM-SS. A digest of the protocol: as §2
The subject of series [4] is CEM-SS. Described as §1. The series is classed as functional, cell-based. The conditions noted are these: Homo sapiens. In outline:
as §2

Series [5] has as its system CEM-SS. Described as §3. The series is classed as functional. The note with it: Homo sapiens. In outline: as §2
The subject of series [6] is Human immunodeficiency virus 1. Briefly: Compound concentration that provides 50% cytoprotection on PBMC cultures and HIV-1RF was measured using XTT assay. The class given is functional, organism-based.
The subject of series [7] is Human immunodeficiency virus 1. Briefly: CC50 reflects the drug concentration that elicits 50% cell death of PBMC cultures and HIV-1RF was measured using XTT assay. The class given is functional.

This note sets out measurements from ChEMBL document CHEMBL1131334, “Anti-HIV agents that selectively target retroviral nucleocapsid protein zinc fingers without affecting cellular zinc finger proteins” (J Med Chem, 1998).

pEC50: −log10 of the molar value.

Regarding `NS(=O)(=O)c1ccc(NC(=O)c2ccccc2SSc2ccccc2C(=O)Nc2ccc(S(N)(=O)=O)cc2)cc1`, the selectivity ratio in series [1] is more than 87. Also, in series [2], the negative logarithm of the EC50 (pEC50) (commonly −log10 of the EC50, conventionally taken in molar units) was 5.64. The CC50 (commonly the concentration giving 50% cytotoxicity) in series [3] is more than 200 µM.
Turning to `O=S1(=O)C[C@H](O)[C@H](O)CS1`, the pEC50 in series [4] is 5.18. The selectivity ratio in series [1] turned out to be 27.9. This compound also registered a CC50 in series [5] of 184 µM.
In turn, `NC(=O)c1cccc(N=O)c1` had a pEC50 in series [6] of 5.81. Further, the figures for the 50% cytotoxic concentration (CC50) in series [3] and in series [7] were 10.6 µM and 50 µM, respectively.
`NC(=O)/N=N/C(N)=O` [E927A]: the selectivity ratio in series [1] is more than 5.3. Further, the negative-log EC50 (pEC50) in series [2] was 4.42. In series [3], this compound returned a cytotoxic concentration (CC50) of more than 200 µM.
